Series [1] deals with Staphylococcus aureus. The series is described as follows: Antibacterial activity against methicillin-resistant Staphylococcus aureus 2658 RCMB after 18 hrs by broth microdilution assay. In kind it is functional. Summed up:
(§1)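 Broth microdilution: inoculum from 0.5 McFarland suspension diluted to about 5 × 10^5 CFU/mL. Media were cation-adjusted Mueller-Hinton broth for staphylococci, brain heart infusion for E. faecium, and tryptone soya broth for E. faecalis, S. pneumoniae and L. monocytogenes.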
(In general: Broth dilution looks for growth in wells or tubes with falling amounts of substance.)

Series [2] has as its system Staphylococcus aureus. The series is described as follows: Antibacterial activity against methicillin-resistant Staphylococcus aureus NRS123 USA400 assessed as reduction in bacterial growth after 2 to 4 hrs by time kill assay. Format: functional, organism-based. Summed up:
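Samples taken at 0, 2, 4, 6, 8, 12 and 24 h were serially diluted in PBS, plated on TSA and incubated ≥18 h for viable CFU/mL. DMSO was the negative control; two independent experiments.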

The test system of series [3] is Staphylococcus aureus. In words: Antibacterial activity against methicillin-resistant Staphylococcus aureus NRS385 after 18 hrs by broth microdilution assay. Format: functional. To be noted: NRS385, 18 h. A digest of the protocol:
as §1

Series [4] has as its system Enterococcus faecalis. The series is described as follows: Antibacterial activity against vancomycin-resistant Enterococcus faecalis ATCC 51299 after 18 hrs by broth microdilution assay. Format: functional. To be noted: ATCC 51299, 18 h. Summed up: as §1
In series [5] the test system is Staphylococcus epidermidis. The series is described as follows: Bactericidal activity against methicillin-resistant Staphylococcus epidermidis NRS101 incubated fo 18 hrs followed by re-plating on tryptic soy agar plates at 37 degC for 18 hrs by broth microdilution assay. To be noted: NRS101, 18 h. In kind it is functional.
The test system of series [6] is Staphylococcus aureus. In words: Antibacterial activity against methicillin-resistant Staphylococcus aureus NRS384 USA300 after 18 hrs by broth microdilution assay. In kind it is functional. As to conditions: NRS384 USA300, 18 h. Summed up: as §1
The subject of series [7] is Staphylococcus aureus. In words: Inhibition of biofilm formation in methicillin-resistant Staphylococcus aureus NRS384 USA300 at 1 time MIC after 24 hrs by crystal violet staining-based spectrophotometric analysis relative to control. Set-up: scale not given: the % may be the effect or the level left.
Series [8] concerns Staphylococcus aureus. In words: Inhibition of biofilm formation in methicillin-resistant Staphylococcus aureus NRS384 USA300 at 2 times MIC after 24 hrs by crystal violet staining-based spectrophotometric analysis relative to control. Set-up: scale not given: the % may be the effect or the level left.
The test system of series [9] is Staphylococcus aureus. In words: Inhibition of biofilm formation in methicillin-resistant Staphylococcus aureus NRS384 USA300 after 24 hrs by crystal violet staining-based spectrophotometric analysis.
The subject of a further series is Caco-2. In words: Cytotoxicity against human Caco2 cells at 32 ug/ml after 2 hrs by MTS assay. In kind it is cell-based. As to conditions: caco-2, 2 h. A digest of the protocol: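 Caco-2 cells grown in DMEM with 20% FBS, non-essential amino acids and penicillin-streptomycin, 37 °C, 5% CO2; exposed in triplicate to compounds (16, 32, 64 µg/mL) for 2 h; MTS added, 4 h further incubation, OD490 read; viability as percent of DMSO-treated controls; two independent experiments.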
Background: Tetrazolium dyes change colour on reduction, which living cells bring about.

Series [10] in a line: Safety index, ratio of cytotoxicity against human Caco2 cells at 32 ug/ml after 2 hrs by MTS assay to antibacterial activity against methicillin-resistant Staphylococcus aureus. Format: toxicity, cell-based. As to conditions: Caco-2 cells.
Series [11] concerns Staphylococcus aureus. The series is described as follows: Antibacterial activity against methicillin-sensitive Staphylococcus aureus ATCC 6538 after 18 hrs by broth microdilution assay. In kind it is functional. To be noted: ATCC 6538, 18 h. A digest of the protocol: as §1
For series [12], the system named is Staphylococcus epidermidis. The series is described as follows: Antibacterial activity against methicillin-resistant Staphylococcus epidermidis NRS101 after 18 hrs by broth microdilution assay. In kind it is functional. To be noted: NRS101, 18 h. Summed up:
as §1

Series [13] deals with Enterococcus faecium. In words: Antibacterial activity against vancomycin-resistant Enterococcus faecium ATCC 700221 after 18 hrs by broth microdilution assay. In kind it is functional. As to conditions: ATCC 700221, 18 h. A digest of the protocol: as §1
Series [14] concerns Enterococcus faecium. In words: Bactericidal activity against vancomycin-resistant Enterococcus faecium ATCC 700221 incubated fo 18 hrs followed by re-plating on tryptic soy agar plates at 37 degC for 18 hrs by broth microdilution assay. As to conditions: ATCC 700221, 18 h.
Series [15] relates to Staphylococcus aureus. In words: Antibacterial activity against methicillin-resistant Staphylococcus aureus NRS123 USA400 assessed as change in MIC after 14 serial passages by broth microdilution assay.
Series [16] concerns Staphylococcus aureus. In words: Bactericidal activity against vancomycin-resistant Staphylococcus aureus VRS10 incubated fo 18 hrs followed by re-plating on tryptic soy agar plates at 37 degC for 18 hrs by broth microdilution assay. Format: functional. As to conditions: VRS10, 18 h.
Series [17] concerns Enterococcus faecalis. In words: Bactericidal activity against vancomycin-resistant Enterococcus faecalis ATCC 51299 incubated fo 18 hrs followed by re-plating on tryptic soy agar plates at 37 degC for 18 hrs by broth microdilution assay. Format: functional. As to conditions: ATCC 51299, 18 h.

Eleven compounds from ChEMBL document CHEMBL4229382, “Phenylthiazoles with tert-Butyl side chain: Metabolically stable with anti-biofilm activity” (Eur J Med Chem, 2018) can be followed below.

Each structure is given as a SMILES string. Values after ≈ are worked out from the molar mass of the structure shown. Active and inactive are the calls of the source.

Turning to `Cc1nc(-c2ccc(C(C)(C)C)cc2)sc1-c1ccnc(N2CCC2)n1`, in the series on Staphylococcus aureus [1], the MIC – broadly, the lowest concentration that inhibits growth of the organism – was above 50 µg/mL.
The compound `Cc1nc(-c2ccc(C(C)(C)C)cc2)sc1-c1ccnc(NN)n1` displayed an MIC against Staphylococcus aureus [1] of 1.56 µg/mL (≈ 4.6 µM).
In turn, `Cc1nc(-c2ccc(C(C)(C)C)cc2)sc1-c1ccnc(N2CCOCC2)n1` gave an MIC against Staphylococcus aureus [1] of 25 µg/mL (≈ 63.4 µM).
Turning to `Cc1nc(-c2ccc(C(C)(C)C)cc2)sc1-c1ccnc(NC(=N)N2CCOCC2)n1`, the outcome in the series with Staphylococcus aureus [2] was Active. In addition, the MIC worked out at 4 µg/mL (≈ 9.16 µM) against Staphylococcus aureus [3]; 1.17 µg/mL (≈ 2.68 µM) with Staphylococcus aureus [1]; 4 µg/mL (≈ 9.16 µM) in the series on Enterococcus faecalis [4]; 4 µg/mL (≈ 9.16 µM) against Staphylococcus aureus [6]; 4 µg/mL (≈ 9.16 µM) against Staphylococcus aureus [11]; 4 µg/mL (≈ 9.16 µM) in series [12]. In addition, the MIC against Enterococcus faecium [13] is 4 µg/mL (≈ 9.16 µM). For the same compound, the MBC – broadly, the smallest concentration meeting the test's criterion for killing – worked out at 4 µg/mL (≈ 9.16 µM) in series [5] and 8 µg/mL (≈ 18.3 µM) against Enterococcus faecium [14]. The values for the Activity with Staphylococcus aureus [7], with Staphylococcus aureus [8] and with Caco-2 were 18.1%, 28.3% and “Non-Toxic”, respectively. In addition, in the series on Staphylococcus aureus [9], the inhibition result is “Dose-dependent effect”. For the same compound, in [10], the selectivity ratio at 2 h, 32 ug/ml fell in the range of 8 to 30.
Consider `Cc1nc(-c2ccc(C(C)(C)C)cc2)sc1-c1ccnc(NC2CCCCC2)n1`, for which the MIC in the series on Staphylococcus aureus [1] is above 50 µg/mL.
As for `CO[C@H]1/C=C/O[C@@]2(C)Oc3c(C)c(O)c4c(O)c(c(/C=N/N5CCN(C)CC5)c(O)c4c3C2=O)NC(=O)/C(C)=C\C=C\[C@H](C)[C@H](O)[C@@H](C)[C@@H](O)[C@@H](C)[C@H](OC(C)=O)[C@@H]1C` [RIFAMPIN], in the series on Staphylococcus aureus [15], the Ratio is on record as above 500000.
In turn, `Cc1nc(-c2ccc(C(C)(C)C)cc2)sc1-c1ccnc(N=C(N(C)C)N(C)C)n1` yielded an MIC with Staphylococcus aureus [1] above 50 µg/mL.
Compound `Cc1nc(-c2ccc(C(C)(C)C)cc2)sc1-c1ccnc(-c2cccnc2)n1` showed an MIC with Staphylococcus aureus [1] above 50 µg/mL.
`Cc1nc(-c2ccc(C(C)(C)C)cc2)sc1-c1ccnc(NC(=N)N)n1` gave an MIC in the series with Staphylococcus aureus [1] of 1.56 µg/mL (≈ 4.26 µM).
Same read-out and setting: the value for `CNC(=N)Nc1nccc(-c2sc(-c3ccc(C(C)(C)C)cc3)nc2C)n1` was 1.56 µg/mL (≈ 4.1 µM).
Consider `CN[C@H](CC(C)C)C(=O)N[C@H]1C(=O)N[C@@H](CC(N)=O)C(=O)N[C@H]2C(=O)N[C@H]3C(=O)N[C@H](C(=O)N[C@H](C(=O)O)c4cc(O)cc(O)c4-c4cc3ccc4O)[C@H](O)c3ccc(c(Cl)c3)Oc3cc2cc(c3O[C@@H]2O[C@H](CO)[C@@H](O)[C@H](O)[C@H]2O[C@H]2C[C@](C)(N)[C@H](O)[C@H](C)O2)Oc2ccc(cc2Cl)[C@H]1O` [VANCOMYCIN], for which the Activity with Staphylococcus aureus [7] is 3%. Further, the MBC was above 64 µg/mL in the series on Staphylococcus aureus [16], 64 µg/mL (≈ 44.2 µM) with Enterococcus faecalis [17] and above 64 µg/mL against Enterococcus faecium [14]. The MIC against Enterococcus faecium [13] was above 64 µg/mL.
